Published values gathered from unrelated publications.
Each line is one published result; the experiments were not run side by side.
Target: BDNF/NT-3 growth factors receptor (NTRK2, Homo sapiens, UniProt Q16620)

Structure (SMILES) | observed | mode | method | tested at | inhibition [%]
COc1cc2ncnc(Nc3ccc(Oc4ccccc4)cc3C)c2cc1OC | enzyme activity | inhibitor | – | 1 µM | 11
CC/C(=N\NC(=O)NCc1cccc(O)c1)c1ccc(O)c(C)c1O | enzyme activity | inhibitor | – | 0.1 µM | 2.2
O=C(Nc1cccc(Cl)c1)Nc1cccc(C(=O)Nc2ccc3[nH]ncc3c2)c1 | enzyme activity | inhibitor | FRET | 1 µM | 20.2
CNC(=O)c1cc2c(Oc3ccc(NC(=O)C4(C(=O)Nc5ccc(F)cc5)CC4)cc3)ccnc2cc1OC | enzyme activity | inhibitor | radiometric | 1 µM | 100
O=C(Nc1ccc(OC(F)(F)F)cc1)Nc1cccc(C(=O)Nc2ccc3[nH]ncc3c2)c1 | enzyme activity | inhibitor | FRET | 1 µM | 14.5
CCCS(=O)(=O)Nc1ccc(F)c(C(=O)c2c[nH]c3ncc(-c4ccc(Cl)cc4)cc23)c1F | enzyme activity | inhibitor | – | 1 µM | < 10
O=C(Nc1ccc(Cl)cc1)Nc1cccc(C(=O)Nc2ccc3[nH]ncc3c2)c1 | enzyme activity | inhibitor | FRET | 1 µM | 18.8
CN1CC(Oc2cnc(C#N)cc2-c2ccn3nc(NC(=O)C4CC4)cc3c2)C1 | enzyme activity | inhibitor | – | 1 µM | 4
COc1cc2ncnc(Nc3ccc(Oc4ccccc4)c(C)c3C)c2cc1OC | enzyme activity | inhibitor | – | 1 µM | -3
CNC(=O)c1cc(Oc2ccc(NC(=O)Nc3ccc(Cl)c(C(F)(F)F)c3)cc2)ccn1 | cell-free assay | – | – | 0.3 µM | 14
